Assay outcomes (PubChem BioAssay)
RORa inhibitor = inhibitors of orphan receptor RORA, primary screen, cell-based, luminescence. Nuclear receptor ROR-alpha (Homo sapiens), P35398. CHO-K1 Gal4-RORA LBD luciferase reporter. inhibition, % at 10 µM. 0.43% of 65,000 active. AID 561, 2006;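 active = inhibition above the mean of all tested compounds plus 3 SD, cut at about 52% in these data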
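Test system: CHO-K1 cells with Gal4-hRORA LBD fusion and pG5-luc reporter | Timing: 20 h compound treatment, 37 °C | Detection: Luminescence from basal luciferase reporter expression | Read-out basis: % inhibition of basal luciferase versus +RORA/-RORA DMSO controls | Repeats: One measurement per compound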
Of the large screens only hits and unclear results are named; the others gave an inactive call. This excerpt belongs to a sample that is enriched for hits.

Cn1ncnc2c(=O)n(C)c(=O)nc1-2	RORa inhibitor 98
C[C@@]1(CO)[C@H](O)CC[C@@]2(C)[C@H]1CC[C@H]1C[C@@H]3C[C@@]12CC[C@]3(O)CO	RORa inhibitor 82
O=C1CN=C(c2ccccc2)c2oc3ccc(Br)cc3c2N1	none
CC(C)C(=O)N1CCN(CCN=Cc2c(O)n(C)c(=O)n(C)c2=O)CC1	none
COCCOC(=O)C1=C(N)Oc2c(c(=O)oc3ccccc23)C1c1ccncc1 (stereo unspecified)	none
O=C1NC(=O)C(CCc2ccncc2)(C2CCCCC2)C(=O)N1	none
Cc1cccc(NC2=NCCCS2)c1C	none
Cn1c2ccccc2c2c(C(=O)N3CCC4(CC3)OCCO4)cn(C3CCCCC3)c(=O)c21	none
CCOC(=O)N(CC)c1ccc(C(O)(C(=O)OC)C(F)(F)F)cc1 (stereo unspecified)	none
CN1CCN(CCC(C#N)(c2ccccc2)c2ccccc2)CC1	none
